Screens as filed in PubChem.
This is one part of a sample in which hits are shown more often than they occur.
Fibroblast inh: antiproliferative effect on LL 47 fibroblasts – human, LL 47 cells, CellTiter-Glo luminescence, primary screen | LL 47 human lung fibroblast viability, ATP luminescence; active compounds read low | viability, % at 10 µM | 85,000 compounds, 1.1% hits | AID 719, 2007;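 active = viability at or below 50% in the single dose screen; inactive = viability above 50%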;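 note: compound exposure lasted 72 h before the ATP readout; 100% = median luminescence of untreated cell-only wells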
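Material: human lung fibroblast line LL 47, low passage; Evaluation: viability percentage against median untreated-cell control; Buffer or medium: 15% FBS in IMEM; Incubation: 72 h compound exposure at 37 °C after overnight plating; Dosing: 0.1% DMSO in all compound wells; Measured by: CellTiter-Glo luminescence.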
PTEN del growth: growth suppression of PTEN-null HCT116, primary screen, cell-based, CellTiter-Glo; HCT116 PTEN-null viability, 60 h; active compounds read low; AID 827, 2007; 140,000 compounds, 1.2% hits; viability, % at 10 µM;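 active = viability at or below a set limit, 4 SD under the median of all tested compounds, cut at about 3.7% in these data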;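 note: PTEN knockout HCT116 line with beta catenin targeted HCT116 as companion control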
H69AR growth 86K: proliferation blockers of H69AR lung cancer cells, primary screen, cell-based, human, 86K library | 85,000 compounds, 6% hits | AID 598, 2007 | H69AR lung tumor viability, ATP luminescence, 72 h; active compounds read low | viability, % at 10 µM;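 active = viability at or below 40%; inactive = viability above 40%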;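 note: multidrug resistant small cell line overexpressing MRP-1 efflux transporter; 100% = mean luminescence of untreated control wells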
HCT116 bCat-KO: primary screen for growth suppressors in beta-catenin knockout HCT116 cells (colon tumor, human); HCT116 beta-catenin knockout viability, CellTiter-Glo, 60 h; active compounds read low; viability, % at 10 µM; 140,000 compounds, 1.5% hits;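 active = viability at or under a set limit, the compound median less 4 SD, cut at about 6% in these data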;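 note: 0% = Hyamine 1622 control at 20 µM and 100% = untreated cell control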
HUVEC prolif 384: inhibitors of HUVEC proliferation, primary screen, cell-based, 384-well. CellTiter-Glo luminescence, 72 h; active compounds read low. viability, % at 10 µM (by protocol). 86,000 compounds, 1.1% hits;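 active = viability at or below 30%; inactive = viability above 30%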;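 note: 100% = median luminescence of DMSO-only cell control wells on each plate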
* = called active by the depositor.

COc1ccc(C2=C(C=Nc3c(C)n(C)n(-c4ccccc4)c3=O)C(c3ccccc3C)c3ccccc3O2)cc1OC (centres undefined) was read as PTEN del growth 86 and HCT116 bCat-KO 85.
Screening COc1ccc(C)cc1NC(=O)c1cc2c(C)nc3ccccc3c2o1 returned Fibroblast inh 100, H69AR growth 86K 92 and HUVEC prolif 384 74.
COc1ccccc1C1c2c(oc3ccc(Cl)cc3c2=O)C(=O)N1c1cc(C)on1 (centres undefined) was read as Fibroblast inh 36*, H69AR growth 86K 40* and HUVEC prolif 384 42.
`C=CCCCCCCCCc1nc(=S)[nH][nH]1` gave Fibroblast inh 91, PTEN del growth 101, H69AR growth 86K 21*, HCT116 bCat-KO 110 and HUVEC prolif 384 94.
`CCOC(=O)N1CCN(c2cc3[nH]c(=S)[nH]c3cc2F)CC1` gave Fibroblast inh 98, PTEN del growth 100, H69AR growth 86K 65, HCT116 bCat-KO 102 and HUVEC prolif 384 98.
Cn1c(=O)c2c(SCC(=O)N3CCCc4ccccc43)nc(CC(C)(C)C)nc2n(C)c1=O was read as Fibroblast inh 80, PTEN del growth 4, H69AR growth 86K 30*, HCT116 bCat-KO 4.8* and HUVEC prolif 384 89.
O=C(CSc1nc(-c2ccco2)cc(C(F)(F)F)n1)Nc1ccc2c(c1)CCC2 was read as Fibroblast inh 60, PTEN del growth 43, H69AR growth 86K 21*, HCT116 bCat-KO 50 and HUVEC prolif 384 58.
CCCSc1nc2c(cnn2-c2ccccc2)c(=O)[nH]1 was read as Fibroblast inh 93, PTEN del growth 103, H69AR growth 86K 106, HCT116 bCat-KO 107 and HUVEC prolif 384 73.
For COC(=O)c1ccc(N2CCCCC2)c(NS(=O)(=O)c2ccc(C)cc2)c1 the results were Fibroblast inh 101, PTEN del growth 53, H69AR growth 86K 77, HCT116 bCat-KO 35 and HUVEC prolif 384 90.
Cc1cc(C)c2c(N)c3ccccc3nc2n1 was read as PTEN del growth 3.2* and HCT116 bCat-KO 2.9*.
For CCC(C)(C(=O)NC1CCCC1)N(C(=O)c1ccccn1)c1ccc(C)cc1 (centres undefined) the results were Fibroblast inh 108, PTEN del growth 100, H69AR growth 86K 94, HCT116 bCat-KO 95 and HUVEC prolif 384 110.
CCC(=O)Nc1ccccc1Nc1cc(C#N)c(C#N)cc1[N+](=O)[O-] was read as Fibroblast inh 105, H69AR growth 86K 75 and HUVEC prolif 384 56.
CCCc1cc(=O)[nH]c(SCC)n1 was read as Fibroblast inh 97, PTEN del growth 105, HCT116 bCat-KO 89 and HUVEC prolif 384 90.
Screening Cc1occc1-c1nnc(SCC(=O)N(C)C)o1 returned Fibroblast inh 105, PTEN del growth 99, H69AR growth 86K 85, HCT116 bCat-KO 101 and HUVEC prolif 384 96.
CCSc1nnc(NC(=O)NC(CC)(C(F)(F)F)C(F)(F)F)s1 was read as Fibroblast inh 63, PTEN del growth 29, H69AR growth 86K 14*, HCT116 bCat-KO 26 and HUVEC prolif 384 45.
`COc1ccc(OCCSc2nnc(C)n2-c2ccccc2)cc1` gave Fibroblast inh 100, PTEN del growth 96, H69AR growth 86K 32*, HCT116 bCat-KO 79 and HUVEC prolif 384 86.
For COc1ccc(C(=O)NC(C)(C)C)cc1S(=O)(=O)N1CCCC1 the results were PTEN del growth 96 and HCT116 bCat-KO 103.
`NS(=O)(=O)c1ccc(N/N=C2/CCCCC2C2CCCCC2)c([N+](=O)[O-])c1` (centres undefined) gave PTEN del growth 2.5* and HCT116 bCat-KO 1.7*.
Cc1coc2c(C)c3oc(=O)c4c(c3cc12)CCCC4 was read as Fibroblast inh 94, H69AR growth 86K 21* and HUVEC prolif 384 86.
CCOC(=O)c1cnc(SCC(=O)Nc2ccc(N3CCOCC3)c(Cl)c2)nc1N was read as Fibroblast inh 103, PTEN del growth 80, H69AR growth 86K 94, HCT116 bCat-KO 86 and HUVEC prolif 384 113.
CCOC(=O)c1c(CSC(=N)N)n(-c2ccc(Br)cc2)c2cc(Br)c(OC(C)=O)cc12 was read as PTEN del growth 1.6* and HCT116 bCat-KO 1.3*.
Screening COc1cccc(/C=C(/C#N)c2ccc(F)cc2)c1OCc1cccc(C(=O)O)c1 returned PTEN del growth 101 and HCT116 bCat-KO 99.
